Experimental data as given in paper PMC5696082 (Analytical biochemistry, 2017).

Tests used:
Kidney S9 = experiment: Substrate hydrolysis by pooled tissue S9, kidney; assay type: biochemical, human
In short: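 Commercial pooled human tissue S9 fraction added to substrate at 50 µM final in 100 mM sodium phosphate, pH 8.0, 0.1 mg/mL BSA. Fluorescence monitored every 30 s for at least 10 min at 37°C. Specific activity given as the mean of triplicates in one experiment, or mean ± standard deviation of 3 independent experiments run in triplicate.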

hCE3 = biological target: T1, hCE3 (Homo sapiens, UniProt Q6UWW8); experiment: Specific activity of hCE3 towards substrates; assay type: biochemical
T1 sequence (Q6UWW8 27-571): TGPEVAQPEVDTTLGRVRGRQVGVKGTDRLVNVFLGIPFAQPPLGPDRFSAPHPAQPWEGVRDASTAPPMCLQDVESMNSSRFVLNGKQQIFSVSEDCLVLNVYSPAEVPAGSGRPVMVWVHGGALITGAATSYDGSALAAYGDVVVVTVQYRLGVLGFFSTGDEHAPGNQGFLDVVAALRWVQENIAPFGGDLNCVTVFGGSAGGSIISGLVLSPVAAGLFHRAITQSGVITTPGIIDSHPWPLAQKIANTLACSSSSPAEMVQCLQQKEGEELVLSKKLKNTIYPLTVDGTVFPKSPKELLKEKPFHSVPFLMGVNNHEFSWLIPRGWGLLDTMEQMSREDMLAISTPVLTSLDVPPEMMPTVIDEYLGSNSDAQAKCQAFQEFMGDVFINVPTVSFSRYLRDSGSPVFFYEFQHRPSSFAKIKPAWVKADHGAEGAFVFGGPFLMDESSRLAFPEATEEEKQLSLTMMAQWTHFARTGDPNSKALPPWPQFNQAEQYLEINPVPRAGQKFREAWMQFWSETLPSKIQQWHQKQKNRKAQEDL
In short: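 Enzymes expressed in baculovirus-infected High Five cells: hCE1 CHAPS-solubilised from the 100,000 g pellet, then DEAE-purified; hCE2/hCE3 crude soluble fraction; FAAH crude insoluble fraction. Substrate added to 50 µM final in 100 mM sodium phosphate pH 8.0, 0.1 mg/mL BSA, 1% DMSO. Fluorescence read every 30 s for ≥10 min at 37°C. Rates corrected for estimated purity: hCE1 25%, hCE2 4%, hCE3 3.5% (3% in footnotes), FAAH 6.9%. Triplicates.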

## CCCCC(C)CCC(=O)Nc1ccc(OC)nc1C (stereo not drawn) [4-MOMMP, N-(6-methoxy-2-methylpyridin-3-yl)-4-methyloctanamide]
Kidney S9
  Hydrolysis Specific Activity: <0.05 pmol/min/µg
hCE3; Table 3, [S] = 50 µM, 37°C, pH 8, estimated 3% purity
  hCE3 Specific activity: <1 pmol/min/µg
hCE3; Table 6, hCE3
  Hydrolysis Specific Activity: 1.4 ± 0.4 pmol/min/µg
